Experimental data as given in ChEMBL document CHEMBL1140069, “In vitro antifungal activity of polyfunctionalized 2-(hetero)arylquinolines prepared through imino Diels-Alder reactions” (2008).
In brackets after ≈: the same amount, converted by molar mass.

Legend:
Assay type in all cases: functional
[1] = system: Candida albicans; assay: Antimicrobial activity against Candida albicans ATCC 10231 at 12.5 ug/ml after 24 hrs; settings: ATCC 10231, 24 h
How it was run: (§1)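 Growth-inhibition microplate test. Strains are grown on Sabouraud-chloramphenicol agar for 48 h at 30 °C, and inoculum is added to RPMI-1640 containing compound at a final 100–6.25, with DMSO ≤2%. Each strain has a growth control (same DMSO, no compound) and a sterility control.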

[2] = system: Cryptococcus neoformans; assay: Antimicrobial activity against Cryptococcus neoformans ATCC 32264 at 12.5 ug/ml after 48 hrs; settings: ATCC 32264, 48 h
How it was run: (§2)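 Percent growth inhibition in 96-well microplates. Compound stocks in DMSO (≤2%) were diluted in RPMI-1640 to final 100–6.25 µg/mL, and 100 µL inoculum was added (final 200 µL). Controls were a growth well (inoculum with matching DMSO, no compound) and a sterility well (no inoculum). Inhibition was calculated against growth and sterility wells.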

[3] = system: Cryptococcus neoformans; assay: Antimicrobial activity against Cryptococcus neoformans IM 00319 isolate at 12.5 ug/ml after 48 hrs; how it was run: as §2
[4] = system: Cryptococcus neoformans; assay: Antimicrobial activity against Cryptococcus neoformans IM 961951 isolate at 12.5 ug/ml after 48 hrs; how it was run: as §2
[5] = system: Aspergillus niger; assay: Antifungal activity against Aspergillus niger ATCC 9029 after 48 hrs by broth microdilution technique; settings: ATCC 9029, 48 h
How it was run: (§3)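 CLSI broth microdilution: M-27 A2 for yeasts and M-38 A for filamentous fungi. Medium is RPMI-1640 buffered to pH 7.0 with MOPS. Compound is diluted twofold from 250 to 0.98, final DMSO ≤2%. Inoculum is 1–5 × 10³ CFU/mL. Plates are incubated at 35 °C in a moist, dark chamber and read visually at 48 h. MIC100 is the lowest concentration giving total growth inhibition versus drug-free control.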

[6] = system: Cryptococcus neoformans; assay: Antifungal activity against Cryptococcus neoformans ATCC 32264 after 48 hrs by broth microdilution technique; settings: ATCC 32264, 48 h; how it was run: as §3
[7] = system: Cryptococcus neoformans; assay: Antimicrobial activity against Cryptococcus neoformans IM 052470 isolate at 12.5 ug/ml after 48 hrs; how it was run: as §2
[8] = system: Cryptococcus neoformans; assay: Antimicrobial activity against Cryptococcus neoformans IM 972724 isolate at 100 ug/ml after 48 hrs
How it was run: (§4)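 Clinical Cryptococcus isolates kept on Sabouraud-dextrose agar slopes; inoculum 1–5 × 10³ CFU/mL. Quinoline DMSO stocks were diluted in RPMI-1640 to final 100–6.25 µg/mL, with DMSO ≤2%. An equal volume of inoculum was added (200 µL per well). Run in triplicate.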

[9] = system: Cryptococcus neoformans; assay: Antimicrobial activity against Cryptococcus neoformans IM 031631 isolate at 6.25 ug/ml after 48 hrs; how it was run: as §2
[10] = system: Cryptococcus neoformans; assay: Antimicrobial activity against Cryptococcus neoformans IM 052470 isolate at 100 ug/ml after 48 hrs; how it was run: as §2
[11] = system: Cryptococcus neoformans; assay: Antimicrobial activity against Cryptococcus neoformans IM 972724 isolate at 50 ug/ml after 48 hrs; how it was run: as §4
[12] = system: Cryptococcus neoformans; assay: Antimicrobial activity against Cryptococcus neoformans IM 983040 isolate at 100 ug/ml after 48 hrs; how it was run: as §4
[13] = system: Cryptococcus neoformans; assay: Antimicrobial activity against Cryptococcus neoformans IM 972751 isolate at 100 ug/ml after 48 hrs; how it was run: as §4
[14] = system: Cryptococcus neoformans; assay: Antimicrobial activity against Cryptococcus neoformans IM 972724 isolate at 12.5 ug/ml after 48 hrs; how it was run: as §4
[15] = system: Cryptococcus neoformans; assay: Antimicrobial activity against Cryptococcus neoformans IM 00319 isolate at 6.25 ug/ml after 48 hrs; how it was run: as §2
[16] = system: Cryptococcus neoformans; assay: Antimicrobial activity against Cryptococcus neoformans IM 983036 isolate at 100 ug/ml after 48 hrs; how it was run: as §4
[17] = system: Cryptococcus neoformans; assay: Antimicrobial activity against Cryptococcus neoformans IM 972751 isolate at 25 ug/ml after 48 hrs; how it was run: as §4
[18] = system: Cryptococcus neoformans; assay: Antimicrobial activity against Cryptococcus neoformans IM 972724 isolate at 6.25 ug/ml after 48 hrs; how it was run: as §4
[19] = system: Saccharomyces cerevisiae; assay: Antifungal activity against Saccharomyces cerevisiae ATCC 9763 after 48 hrs by broth microdilution technique; settings: ATCC 9763, 48 h; how it was run: as §3
[20] = system: Cryptococcus neoformans; assay: Antimicrobial activity against Cryptococcus neoformans ATCC 32264 at 50 ug/ml after 48 hrs; settings: ATCC 32264, 48 h; how it was run: as §2
[21] = system: Cryptococcus neoformans; assay: Antimicrobial activity against Cryptococcus neoformans IM 031631 isolate at 25 ug/ml after 48 hrs; how it was run: as §2
[22] = system: Cryptococcus neoformans; assay: Antimicrobial activity against Cryptococcus neoformans IM 00319 isolate at 25 ug/ml after 48 hrs; how it was run: as §2
[23] = system: Nannizzia gypsea; assay: Antifungal activity against Microsporum gypseum C115 after 48 hrs by broth microdilution technique; how it was run: as §3
[24] = system: Cryptococcus neoformans; assay: Antimicrobial activity against Cryptococcus neoformans IM 042074 isolate at 12.5 ug/ml after 48 hrs; how it was run: as §2
[25] = system: Cryptococcus neoformans; assay: Antimicrobial activity against Cryptococcus neoformans ATCC 32264 at 25 ug/ml after 48 hrs; settings: ATCC 32264, 48 h; how it was run: as §2
[26] = system: Trichophyton rubrum; assay: Antifungal activity against Trichophyton rubrum C110 after 48 hrs by broth microdilution technique; settings: read-out: MIC; how it was run: as §3
[27] = system: Cryptococcus neoformans; assay: Antimicrobial activity against Cryptococcus neoformans IM 983040 isolate at 6.25 ug/ml after 48 hrs; how it was run: as §4
[28] = system: Cryptococcus neoformans; assay: Antimicrobial activity against Cryptococcus neoformans IM 031706 isolate at 100 ug/ml after 48 hrs; how it was run: as §2
[29] = system: Cryptococcus neoformans; assay: Antimicrobial activity against Cryptococcus neoformans IM 961951 isolate at 100 ug/ml after 48 hrs; how it was run: as §2
[30] = system: Cryptococcus neoformans; assay: Antimicrobial activity against Cryptococcus neoformans IM 983036 isolate at 25 ug/ml after 48 hrs; how it was run: as §4
[31] = system: Cryptococcus neoformans; assay: Antimicrobial activity against Cryptococcus neoformans IM 052470 isolate at 50 ug/ml after 48 hrs; how it was run: as §2
[32] = system: Cryptococcus neoformans; assay: Antimicrobial activity against Cryptococcus neoformans IM 042074 isolate at 6.25 ug/ml after 48 hrs; how it was run: as §2
[33] = system: Cryptococcus neoformans; assay: Antimicrobial activity against Cryptococcus neoformans IM 972751 isolate at 50 ug/ml after 48 hrs; how it was run: as §4
[34] = system: Candida albicans; assay: Antimicrobial activity against Candida albicans ATCC 10231 at 25 ug/ml after 24 hrs; settings: ATCC 10231, 24 h; how it was run: as §1
[35] = system: Candida albicans; assay: Antimicrobial activity against Candida albicans ATCC 10231 at 50 ug/ml after 24 hrs; settings: ATCC 10231, 24 h; how it was run: as §1
[36] = system: Trichophyton mentagrophytes; assay: Antifungal activity against Trichophyton mentagrophytes ATCC 9972 after 48 hrs by broth microdilution technique; settings: ATCC 9972, 48 h; how it was run: as §3
[37] = system: Cryptococcus neoformans; assay: Antimicrobial activity against Cryptococcus neoformans IM 972751 isolate at 6.25 ug/ml after 48 hrs; how it was run: as §4
[38] = system: Cryptococcus neoformans; assay: Antimicrobial activity against Cryptococcus neoformans IM 031706 isolate at 6.25 ug/ml after 48 hrs; how it was run: as §2
[39] = system: Cryptococcus neoformans; assay: Antimicrobial activity against Cryptococcus neoformans IM 983040 isolate at 12.5 ug/ml after 48 hrs; how it was run: as §4
[40] = system: Cryptococcus neoformans; assay: Antimicrobial activity against Cryptococcus neoformans IM 042074 isolate at 25 ug/ml after 48 hrs; how it was run: as §2
[41] = system: Candida albicans; assay: Antimicrobial activity against Candida albicans ATCC 10231 at 6.25 ug/ml after 24 hrs; settings: ATCC 10231, 24 h; how it was run: as §1
[42] = system: Cryptococcus neoformans; assay: Antimicrobial activity against Cryptococcus neoformans IM 042074 isolate at 100 ug/ml after 48 hrs; how it was run: as §2
[43] = system: Aspergillus fumigatus; assay: Antifungal activity against Aspergillus fumigatus ATTC 26934 after 48 hrs by broth microdilution technique; how it was run: as §3

Q: With `c1ccc(-c2ccc3ccccc3n2)cc1` [2-PHENYLQUINOLINE] as the compound, how does the inhibition at 12.5 µg/mL [1] read?
A: The inhibition at 12.5 µg/mL was 0%.

Q: And the inhibition at 12.5 µg/mL [2]?
A: Its inhibition at 12.5 µg/mL is 32%.

Q: And the inhibition at 12.5 µg/mL [3]?
A: The inhibition at 12.5 µg/mL was 0%.

Q: And the inhibition at 12.5 µg/mL [4]?
A: The inhibition at 12.5 µg/mL was 0%.

Q: What about the MIC [5] of the same compound?
A: Its MIC is greater than 250 µg/mL.

Q: What about the MIC [6] of the same compound?
A: The MIC was 31.2 µg/mL (≈ 152 µM).

Q: And the inhibition at 12.5 µg/mL [7]?
A: The inhibition at 12.5 µg/mL was 21%.

Q: And the inhibition at 100 µg/mL [8]?
A: The inhibition at 100 µg/mL was 99%.

Q: And the inhibition at 6.25 µg/mL [9]?
A: The inhibition at 6.25 µg/mL was 0%.

Q: What about the inhibition at 100 µg/mL [10] of the same compound?
A: The inhibition at 100 µg/mL was 88%.

Q: And the inhibition at 50 µg/mL [11]?
A: The inhibition at 50 µg/mL was 87%.

Q: What about the inhibition at 100 µg/mL [12] of the same compound?
A: Its inhibition at 100 µg/mL is 50%.

Q: And the inhibition at 100 µg/mL [13]?
A: The inhibition at 100 µg/mL was 83%.

Q: What about the inhibition at 12.5 µg/mL [14] of the same compound?
A: Its inhibition at 12.5 µg/mL is 13%.

Q: And the inhibition at 6.25 µg/mL [15]?
A: Its inhibition at 6.25 µg/mL is 0%.

Q: What about the inhibition at 100 µg/mL [16] of the same compound?
A: The inhibition at 100 µg/mL was 32%.

Q: And the inhibition at 25 µg/mL [17]?
A: Its inhibition at 25 µg/mL is 22%.

Q: And the inhibition at 6.25 µg/mL [18]?
A: Its inhibition at 6.25 µg/mL is 0%.

Q: And the MIC [19]?
A: The MIC was 125 µg/mL (≈ 609 µM).

Q: What about the inhibition at 50 µg/mL [20] of the same compound?
A: Its inhibition at 50 µg/mL is 100%.

Q: What about the inhibition at 25 µg/mL [21] of the same compound?
A: Its inhibition at 25 µg/mL is 15%.

Q: What about the inhibition at 25 µg/mL [22] of the same compound?
A: The inhibition at 25 µg/mL was 14%.

Q: What about the MIC [23] of the same compound?
A: The MIC was 16 µg/mL (≈ 77.9 µM).

Q: And the inhibition at 12.5 µg/mL [24]?
A: The inhibition at 12.5 µg/mL was 7%.

Q: What about the inhibition at 25 µg/mL [25] of the same compound?
A: The inhibition at 25 µg/mL was 77%.

Q: What about the MIC [26] of the same compound?
A: The MIC was 25 µg/mL (≈ 122 µM).

Q: What about the inhibition at 6.25 µg/mL [27] of the same compound?
A: The inhibition at 6.25 µg/mL was 0%.

Q: And the inhibition at 100 µg/mL [28]?
A: Its inhibition at 100 µg/mL is 67%.

Q: What about the inhibition at 100 µg/mL [29] of the same compound?
A: Its inhibition at 100 µg/mL is 45%.

Q: What about the inhibition at 25 µg/mL [30] of the same compound?
A: The inhibition at 25 µg/mL was 0%.

Q: What about the inhibition at 50 µg/mL [31] of the same compound?
A: Its inhibition at 50 µg/mL is 76%.

Q: And the inhibition at 6.25 µg/mL [32]?
A: Its inhibition at 6.25 µg/mL is 0%.

Q: And the inhibition at 50 µg/mL [33]?
A: Its inhibition at 50 µg/mL is 54%.

Q: What about the inhibition at 25 µg/mL [34] of the same compound?
A: Its inhibition at 25 µg/mL is 0%.

Q: And the inhibition at 50 µg/mL [35]?
A: The inhibition at 50 µg/mL was 0%.

Q: And the MIC [36]?
A: Its MIC is 25 µg/mL (≈ 122 µM).

Q: What about the inhibition at 6.25 µg/mL [37] of the same compound?
A: The inhibition at 6.25 µg/mL was 0%.

Q: And the inhibition at 6.25 µg/mL [38]?
A: The inhibition at 6.25 µg/mL was 0%.

Q: What about the inhibition at 12.5 µg/mL [39] of the same compound?
A: Its inhibition at 12.5 µg/mL is 4%.

Q: What about the inhibition at 25 µg/mL [40] of the same compound?
A: The inhibition at 25 µg/mL was 33%.

Q: And the inhibition at 6.25 µg/mL [41]?
A: Its inhibition at 6.25 µg/mL is 0%.

Q: And the inhibition at 100 µg/mL [42]?
A: The inhibition at 100 µg/mL was 84%.

Q: And the MIC [43]?
A: The MIC was greater than 250 µg/mL.
